Laboratory results from ChEMBL document CHEMBL1146236, “Antineoplastic agents. 560. Isolation and structure of kitastatin 1 from an Alaskan Kitasatospora sp” (2007).
Values after ≈ are worked out from the molar mass of the structure shown.

How the values were obtained:
Micrococcus luteus = test: Antibacterial activity against Micrococcus luteus Presque Isle 456; format: functional
Procedure, shortened: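 Broth microdilution susceptibility test per NCCLS standards, strain Presque Isle 456. Compound reconstituted in sterile DMSO, diluted in the appropriate medium immediately before testing. MIC taken as the lowest concentration giving complete inhibition of visible growth (optically clear).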

BXPC-3 = test: Growth inhibition of human BXPC3 cells after 48 hrs by sulforhodamine B assay; format: functional; conditions: BXPC-3, 48 h
Procedure, shortened: (§1)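 Cells in 5% fetal bovine serum/RPMI1640 were seeded and preincubated 24 h, then exposed to serial compound dilutions for 48 h. Plates were TCA-fixed, stained with sulforhodamine B and read by microplate reader. ED50 (concentration giving 50% reduction in net protein increase) was calculated from optical density data.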

MCF7 = test: Growth inhibition of human MCF7 cells after 48 hrs by sulforhodamine B assay; format: functional; conditions: MCF7, 48 h; procedure, shortened: as §1
SF-268 = test: Growth inhibition of human SF268 cells after 48 hrs by sulforhodamine B assay; format: functional; conditions: SF-268, 48 h; procedure, shortened: as §1
NCI-H460 = test: Growth inhibition of human NCI-H460 cells after 48 hrs by sulforhodamine B assay; format: functional; conditions: NCI-H460, 48 h; procedure, shortened: as §1
KM-20L2 = test: Growth inhibition of human KM20L2 cells after 48 hrs by sulforhodamine B assay; format: functional; conditions: KM-20L2, 48 h; procedure, shortened: as §1
DU-145 = test: Growth inhibition of human DU145 cells after 48 hrs by sulforhodamine B assay; format: functional; conditions: DU-145, 48 h; procedure, shortened: as §1
P388 = test: Growth inhibition of mouse P388 cells after 48 hrs by Coulter particle counting; conditions: P388, 48 h, read-out: ED50 (the source's name)
Cryptococcus neoformans = test: Antifungal activity against Cryptococcus neoformans ATCC 90112; format: functional
Procedure, shortened: (§2)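 Broth microdilution susceptibility testing, following NCCLS reference methods (M7-A5 for bacteria, M27-A2 for yeasts). Compounds reconstituted in sterile DMSO and diluted in the appropriate medium just before testing. MIC was the lowest concentration giving complete inhibition of visible growth (optically clear).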

Enterococcus faecalis = test: Antibacterial activity against Enterococcus faecalis ATCC 29212; format: functional; procedure, shortened: as §2

| MIC (Micrococcus luteus) [ng/mL] | Compound | GI50 (BXPC-3) [ng/mL] | GI50 (MCF7) [ng/mL] | GI50 (SF-268) [ng/mL] | GI50 (NCI-H460) [ng/mL] | GI50 (KM-20L2) [ng/mL] | GI50 (DU-145) [ng/mL] | EC50 (P388) [ng/mL] | MIC (Cryptococcus neoformans) [ng/mL] | MIC (Enterococcus faecalis) [ng/mL] |
| --- | --- | --- | --- | --- | --- | --- | --- | --- | --- | --- |
| 64000 (≈ 87200 nM) | CCC(C)[C@@H]1OC(=O)[C@H](C)OC(=O)[C@@H](NC(=O)c2cccc(NC=O)c2O)[C@@H](C)OC(=O)[C@H](C(C)C)OC(=O)C(C)(C)C(=O)[C@H](CC(C)C)NC1=O (stereo not given in full) | 1200 (≈ 1640 nM) | 0.64 (≈ 0.872 nM) | 16 (≈ 21.8 nM) | 0.63 (≈ 0.859 nM) | 0.58 (≈ 0.79 nM) | < 0.1 | 33 (≈ 45 nM) | – | – |
| – | CCC(C)[C@@H]1OC(=O)[C@H](C)OC(=O)[C@@H](NC(=O)c2cccc(N)c2O)[C@@H](C)OC(=O)[C@H](CC(C)C)OC(=O)C(C)(C)C(=O)[C@H](CC(C)C)NC1=O (stereo not given in full) [KITASTATIN] | 6.6 (≈ 9.17 nM) | 4 (≈ 5.56 nM) | 3.5 (≈ 4.86 nM) | < 1 | 2.4 (≈ 3.33 nM) | 2.6 (≈ 3.61 nM) | 45 (≈ 62.5 nM) | 64000 (≈ 88900 nM) | 64000 (≈ 88900 nM) |
| – | CCC(C)[C@@H]1OC(=O)[C@H](C)OC(=O)[C@@H](NC(=O)c2cccc(NC=O)c2O)[C@@H](C)OC(=O)[C@H](CC(C)C)OC(=O)C(C)(C)C(=O)[C@H](CC(C)C)NC1=O (stereo not given in full) [RESPIRANTIN] | 470 (≈ 628 nM) | 0.6 (≈ 0.802 nM) | 1.6 (≈ 2.14 nM) | 0.6 (≈ 0.802 nM) | 0.6 (≈ 0.802 nM) | 0.18 (≈ 0.241 nM) | 3.7 (≈ 4.95 nM) | 2000 (≈ 2670 nM) | – |
